Source: ChEMBL document CHEMBL1144414, “C-5-disubstituted barbiturates as potential molecular probes for noninvasive matrix metalloproteinase imaging” (J Med Chem, 2005)

How the values were obtained:
Homo sapiens = organism: Homo sapiens; test: Ratio of IC50 for human Matrix metalloprotease 2 binding and Matrix metalloprotease 9
[1] = Partition coefficient (logD7.4); format: physicochemical; details: octanol/water, pH 7.4
[2] = target: T1, 72 kDa type IV collagenase (Homo sapiens, UniProt P08253); test: In vitro inhibition of human Matrix metalloprotease 2
Method in brief: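 Human active MMP-2 (1 nM) preincubated with inhibitor (10 pM to 1 mM) in 50 mM Tris·HCl pH 7.5, 0.2 M NaCl, 5 mM CaCl2, 20 µM ZnSO4, 0.05% Brij 35, 37 °C, 30 min. Fluorogenic Mca-Pro-Leu-Gly-Leu-Dpa-Ala-Arg-NH2 substrate (10 µL of 50 µM into 90 µL) added. Fluorescence (ex 330/em 390 nm) followed at 37 °C. Initial 10-min rates fitted by nonlinear regression for IC50.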

[3] = target: T2, Matrix metalloproteinase-9 (Homo sapiens, UniProt P14780); test: (§1) In vitro inhibition of human Matrix metalloprotease 9
Method in brief: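 Human active MMP-9 (2 nM) preincubated 30 min at 37 °C with inhibitor (10 pM to 1 mM) in 50 mM Tris·HCl pH 7.5, 0.2 M NaCl, 5 mM CaCl2, 20 µM ZnSO4, 0.05% Brij 35. Fluorogenic Mca-Pro-Leu-Gly-Leu-Dpa-Ala-Arg-NH2 substrate added from a 50 µM stock. Fluorescence (ex 330/em 390 nm) followed at 37 °C. Initial 10-min linear rates versus dose; IC50 by nonlinear regression.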

[4] = target: T1, 72 kDa type IV collagenase; test: In vitro inhibition of human Matrix metalloprotease 2; I.A.=inactive
Method in brief: (§2)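 Human active enzyme, MMP-2 at 1 nM or MMP-9 at 2 nM, preincubated 30 min at 37 °C with inhibitor (10 pM to 1 mM) in 50 mM Tris·HCl pH 7.5, 0.2 M NaCl, 5 mM CaCl2, 20 µM ZnSO4, 0.05% Brij 35. Mca-PLGL-Dpa-AR-NH2 substrate added, fluorescence followed at 37 °C (ex 330/em 390 nm). Initial 10-min rates fitted by nonlinear regression for IC50.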

[5] = target: T2, Matrix metalloproteinase-9; test: In vitro inhibition of human Matrix metalloprotease 9; I.A.=inactive; method in brief: as §2
[6] = target: T2, Matrix metalloproteinase-9; test: as §1; remark: listed apart in the source

T2 sequence (P14780 whole entry): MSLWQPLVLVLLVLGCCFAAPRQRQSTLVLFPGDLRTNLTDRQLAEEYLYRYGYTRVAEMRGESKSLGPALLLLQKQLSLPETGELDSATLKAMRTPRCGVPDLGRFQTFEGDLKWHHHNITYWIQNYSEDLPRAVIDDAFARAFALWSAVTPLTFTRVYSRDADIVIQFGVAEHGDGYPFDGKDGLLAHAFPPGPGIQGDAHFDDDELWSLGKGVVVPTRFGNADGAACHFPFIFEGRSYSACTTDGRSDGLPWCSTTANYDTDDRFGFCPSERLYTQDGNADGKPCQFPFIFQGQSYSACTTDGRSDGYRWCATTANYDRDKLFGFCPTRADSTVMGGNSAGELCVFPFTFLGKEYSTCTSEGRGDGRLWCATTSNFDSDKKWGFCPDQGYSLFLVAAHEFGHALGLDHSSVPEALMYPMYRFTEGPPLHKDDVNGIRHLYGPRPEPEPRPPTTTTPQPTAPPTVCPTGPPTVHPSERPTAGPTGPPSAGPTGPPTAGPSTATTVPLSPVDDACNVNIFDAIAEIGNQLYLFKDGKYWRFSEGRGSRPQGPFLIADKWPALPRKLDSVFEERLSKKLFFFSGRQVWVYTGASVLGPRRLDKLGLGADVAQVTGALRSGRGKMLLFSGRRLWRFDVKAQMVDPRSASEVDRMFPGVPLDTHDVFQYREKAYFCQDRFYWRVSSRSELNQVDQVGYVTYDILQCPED
T1 sequence (P08253 whole entry): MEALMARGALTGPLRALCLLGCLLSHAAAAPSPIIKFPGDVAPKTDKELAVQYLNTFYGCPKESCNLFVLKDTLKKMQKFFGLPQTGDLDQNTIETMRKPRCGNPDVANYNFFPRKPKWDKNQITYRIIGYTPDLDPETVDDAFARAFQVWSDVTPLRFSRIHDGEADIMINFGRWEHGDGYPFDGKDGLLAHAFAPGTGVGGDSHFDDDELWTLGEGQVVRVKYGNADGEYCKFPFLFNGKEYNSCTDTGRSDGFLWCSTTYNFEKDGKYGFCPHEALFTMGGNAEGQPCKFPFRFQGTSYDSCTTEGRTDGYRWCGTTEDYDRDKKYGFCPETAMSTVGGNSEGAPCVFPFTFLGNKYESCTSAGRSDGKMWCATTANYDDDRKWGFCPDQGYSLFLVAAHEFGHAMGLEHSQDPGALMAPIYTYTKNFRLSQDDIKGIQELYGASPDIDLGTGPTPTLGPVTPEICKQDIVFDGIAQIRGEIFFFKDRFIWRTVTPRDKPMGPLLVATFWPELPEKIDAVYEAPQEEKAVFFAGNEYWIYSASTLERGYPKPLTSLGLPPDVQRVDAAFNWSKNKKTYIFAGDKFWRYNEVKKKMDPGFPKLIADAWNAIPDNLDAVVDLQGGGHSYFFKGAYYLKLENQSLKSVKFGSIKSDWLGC

| Compound | Selectivity (Homo sapiens) | logD [1] | IC50 [2] | IC50 [3] | IC50 [4] | IC50 [5] | IC50 [6] |
| --- | --- | --- | --- | --- | --- | --- | --- |
| O=C1NC(=O)C(c2ccc(Oc3ccc(I)cc3)cc2)(N2CCN(CCO)CC2)C(=O)N1 | 3.5 | 3.68 | – | – | – | – | – |
| C[Si](C)(C)c1ccc(N2CCN(C3(c4ccc(Oc5ccc(Br)cc5)cc4)C(=O)NC(=O)NC3=O)CC2)cc1 | 2.7 | 8.32 | 1500 nM | 550 nM | – | – | – |
| COCCN1CCN(C2(c3ccc(Oc4ccc(OC)cc4)cc3)C(=O)N(C)C(=O)N(C)C2=O)CC1 | – | 0.95 | – | – | Not Active | Not Active | – |
| O=C1NC(=O)C(c2ccc(Oc3ccc(Br)cc3)cc2)(N2CCN(c3ccc([N+](=O)[O-])cc3)CC2)C(=O)N1 | 0.28 | 6.27 | 16 nM | 57 nM | – | – | – |
| COc1ccc(Oc2ccc(C3(N4CCN(CCO)CC4)C(=O)NC(=O)NC3=O)cc2)cc1 | 1.5 | 1.79 | – | – | – | – | – |
| O=C1NC(=O)C(c2ccc(Oc3ccc(Br)cc3)cc2)(N2CCN(CCBr)CC2)C(=O)N1 | 1.2 | 4.67 | 30 nM | 26 nM | – | – | – |
| NCCN1CCN(C2(c3ccc(Oc4ccc(Br)cc4)cc3)C(=O)NC(=O)NC2=O)CC1 | 0.71 | 0.78 | 10 nM | 14 nM | – | – | – |
| CC(C)[C@@H](NS(=O)(=O)c1ccc(C#CCCCC[18F])cc1)C(=O)O | – | – | 1900 nM | – | – | – | – |
| O=C1NC(=O)C(c2ccc(Oc3ccc(Br)cc3)cc2)(N2CCN(CCO)CC2)C(=O)N1 | 2.3 | 3.42 | – | – | – | – | – |
| O=C(O)CCN1CCN(C2(c3ccc(Oc4ccc(Br)cc4)cc3)C(=O)NC(=O)NC2=O)CC1 | 3.3 | 0.81 | 85 nM | 26 nM | – | – | – |
| CC(C)N1CCN(C2(c3ccc(Oc4ccc(Br)cc4)cc3)C(=O)NC(=O)NC2=O)CC1 | 26 | 4.47 | – | – | – | – | – |
| O=C1NC(=S)NC(=O)C1(c1ccc(Oc2ccc(Br)cc2)cc1)N1CCN(CCO)CC1 | – | 3.85 | 7.21 nM | – | – | – | – |
| O=C1NC(=O)C(c2ccc(Oc3ccc(Br)cc3)cc2)(N2CCN(c3ccc(I)cc3)CC2)C(=O)N1 | 8.6 | 7.22 | 86 nM | 10 nM | – | – | – |
| O=C1NC(=O)C(c2ccc(Oc3ccc(Br)cc3)cc2)(N2CCN(c3ccc(F)cc3)CC2)C(=O)N1 | 0.63 | 6.11 | – | – | – | – | – |
| O=C1NC(=O)C(c2ccc(Oc3ccc(Br)cc3)cc2)(N2CCNCC2)C(=O)N1 | 2.5 | 3.04 | 5 nM | 2 nM | – | – | – |
| O=C1NC(=O)C(c2ccc(Oc3ccc(Br)cc3)cc2)C(=O)N1 | – | 0.41 | 3700 nM | – | – | – | – |
| O=C1NC(=O)C(c2ccc(Oc3ccc(Br)cc3)cc2)(N2CCN(C(=O)c3cccc(I)c3)CC2)C(=O)N1 | 0.75 | 5.86 | 15 nM | 20 nM | – | – | – |
| CC(C)[C@@H](NS(=O)(=O)c1ccc(NC(=O)c2ccc(O[11CH3])cc2)cc1)C(=O)O | – | – | 110 nM | – | – | – | 200 nM |
